According to ChEMBL document CHEMBL3286338, “SAR studies on hydropentalene derivatives--Important core units of biologically active tetramic acid macrolactams and ptychanolides” (Bioorg Med Chem, 2014):
pIC50: −log10 of the molar value. Calls of active or inactive are those of the source. The calls are words filed in the database; no cut-off is given here.

Assays:
[1] = test system: L929; assay: Antiproliferative activity against mouse L929 cells by MTT assay; format: functional, cell-based
How it was run: (§1)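 Cells kept in supplier-recommended media at 37 °C, 10% CO2. Serial dilutions added to a cell suspension (50,000 per mL) and incubated 5 d alongside blank and solvent controls. MTT then added to 0.5 mg mL^-1 final for 2 h, and formazan precipitate collected by centrifugation. Run as two parallel experiments; activity taken as mean relative to controls set at 100%.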

[2] = Antiproliferative activity against human KB-3-1 cells by MTT assay; format: functional, cell-based; how it was run: as §1
[3] = test system: PtK2; assay: Effect on chromosme distribution in Potorous tridactylus PtK2 cells at 4 ug/ml for overnight incubation by DAPI staining analysis; format: functional, cell-based
How it was run: (§2)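 PtK2 cells on glass coverslips incubated overnight with compound or with methanol only. For alpha-tubulin staining, fixed in cold (-20 °C) MeOH/acetone (1:1) for 10 min, then probed with primary antibody. DNA counterstained. Microtubular network, mitotic spindles and chromosome distribution assessed by fluorescence microscopy.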

[4] = test system: L929; assay: Effect on microtubule polymerization in mouse L929 cells at 0.4 ug/ml by impedance profiling; format: cell-based
How it was run: (§3)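 L-929 cell cultures incubated with compound while impedance was recorded over time. The time-dependent impedance curves served as a mode-of-action fingerprint and were compared statistically, by cluster analysis, against curves from a set of reference compounds. Controls received methanol.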

[5] = test system: PtK2; assay: Effect on F-actin cytoskeleton in Potorous tridactylus PtK2 cells at 3 ug/ml for overnight incubation by DAPI staining analysis; format: cell-based
How it was run: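 PtK2 cells grown on glass coverslips and exposed to compound overnight, with methanol-only controls. Fixed in 3.7% formalin for 10 min, permeabilized with 0.1% Triton X-100 for 5 min, then stained with Alexa Fluor 488 phalloidin (1:100) for 1 h. F-actin (green) and DNA (blue) examined by fluorescence microscopy.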

[6] = Cytotoxicity against Potorous tridactylus PtK2 cells by MTT assay; format: functional, cell-based; how it was run: as §1
[7] = test system: L929; assay: Effect on spindle formation in mouse L929 cells at 0.4 ug/ml by impedance profiling; format: cell-based; how it was run: as §3
[8] = target: Tubulin (Sus scrofa) (UniProt P02554+P02550); assay: Inhibition of porcine tubulin polymerization at 500 ug/ml by fluorescence analysis; format: protein assay
Tubulin (Sus scrofa), sequence (P02550 whole entry, looked up): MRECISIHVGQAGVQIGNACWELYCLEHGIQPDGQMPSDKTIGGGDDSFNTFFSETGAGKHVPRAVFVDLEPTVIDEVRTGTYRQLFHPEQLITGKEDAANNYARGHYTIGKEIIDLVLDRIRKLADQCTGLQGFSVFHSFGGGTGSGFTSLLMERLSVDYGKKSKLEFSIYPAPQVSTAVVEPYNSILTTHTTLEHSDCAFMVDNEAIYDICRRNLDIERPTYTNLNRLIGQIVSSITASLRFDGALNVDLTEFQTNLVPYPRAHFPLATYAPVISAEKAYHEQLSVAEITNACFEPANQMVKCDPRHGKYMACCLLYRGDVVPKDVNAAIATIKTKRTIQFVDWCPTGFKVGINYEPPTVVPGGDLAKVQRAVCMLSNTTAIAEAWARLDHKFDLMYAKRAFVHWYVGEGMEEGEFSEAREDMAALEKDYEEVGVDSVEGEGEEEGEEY
Tubulin (Sus scrofa), sequence (P02554 whole entry, looked up): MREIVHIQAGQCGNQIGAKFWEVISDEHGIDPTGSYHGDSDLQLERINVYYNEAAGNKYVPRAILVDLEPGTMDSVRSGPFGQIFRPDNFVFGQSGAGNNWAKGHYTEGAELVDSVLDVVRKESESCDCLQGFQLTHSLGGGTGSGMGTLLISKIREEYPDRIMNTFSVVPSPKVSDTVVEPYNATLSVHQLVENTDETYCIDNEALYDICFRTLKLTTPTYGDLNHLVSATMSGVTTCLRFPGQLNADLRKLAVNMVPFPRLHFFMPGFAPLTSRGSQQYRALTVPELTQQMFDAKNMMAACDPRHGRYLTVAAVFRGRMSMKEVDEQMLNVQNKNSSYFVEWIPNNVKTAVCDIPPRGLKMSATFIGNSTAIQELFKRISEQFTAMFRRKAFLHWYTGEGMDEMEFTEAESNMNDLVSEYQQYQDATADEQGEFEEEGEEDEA
How it was run: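 Porcine tubulin (kit master mix with buffer, glycerol and GTP) mixed with compound at a 5:50 volume ratio. Placed at once in a fluorimeter at 37 °C. Polymerization followed by incorporation of a fluorescent reporter, read at 460 nm (excitation 340 nm) for about 1 h. Methanol and nocodazole served as controls.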

[9] = test system: PtK2; assay: Effect on mitotic spindle in Potorous tridactylus PtK2 cells at 4 ug/ml for overnight incubation by DAPI staining analysis; format: functional, cell-based; how it was run: as §2
[10] = test system: PtK2; assay: Effect on microtubular network in Potorous tridactylus PtK2 cells at 4 ug/ml for overnight incubation by DAPI staining analysis; format: functional, cell-based; how it was run: as §2
[11] = test system: L929; assay: Effect on microtubule polymerization in mouse L929 cells at 3 ng/ml by impedance profiling; format: cell-based
How it was run: (§4)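 L-929 mouse fibroblasts were cultured at 37 °C and 10% CO₂ in supplier-recommended medium. Cells were exposed to compound, with methanol-only controls, and impedance was recorded over time. The time-dependent impedance curves served as a mode-of-action fingerprint and were compared statistically, by cluster analysis, with curves from a panel of reference compounds, including microtubule-interfering agents.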

[12] = test system: L929; assay: Effect on spindle formation in mouse L929 cells at 3 ng/ml by impedance profiling; format: cell-based; how it was run: as §4

SMILES	IC50 [1] [µg/mL]	IC50 [2] [µg/mL]	pIC50 [1]	pIC50 [2]	other results
O=C1C2C(O)CCCC2[C@H]2[C@@H]1CC(Br)C21OCCO1 (stereo partly drawn)	22	10	–	–	–
C=C1C[C@@H]2CC3(C[C@@H]2C1)OCC(C)(C)CO3	> 40	> 40	–	–	–
C[C@@H]1[C@@H]2[C@@H](CC(=O)[C@H]2C)C[C@H]1O[Si](c1ccccc1)(c1ccccc1)C(C)(C)C	–	–	4.83	5.13	–
C=CC[C@@H]1[C@H]2[C@H](C)C=C[C@H]2C[C@H]1O[Si](c1ccccc1)(c1ccccc1)C(C)(C)C	–	–	5.14	< 4.02	–
C[C@H]1[C@H](O)C[C@]2(C)CC3(C[C@]12C)OCC(C)(C)CO3	–	–	< 3.82	–	–
C=CC[C@@H]1[C@@H]2[C@@H](CC(=O)[C@H]2C)C[C@H]1O[Si](c1ccccc1)(c1ccccc1)C(C)(C)C	–	–	4.79	4.69	–
CC(C)(C)[Si](OC1CCCC1)(c1ccccc1)c1ccccc1	–	–	4.21	–	–
C1COC2(CC[C@@H]3[C@H]4O[C@H]4C[C@@H]32)O1	> 40	–	–	–	–
CC(C)(C)[Si](OC1CCCCCC1)(c1ccccc1)c1ccccc1	40	6.2	–	–	–
O=CCCCC1CC(=O)[C@H]2[C@@H]1CCC21OCCO1 (stereo partly drawn)	> 40	> 40	–	–	–
C=CC[C@@H]1[C@@H]2[C@H](C[C@H]1O[Si](c1ccccc1)(c1ccccc1)C(C)(C)C)[C@@H](C)C(=O)[C@H]2C	5.8	7.9	–	–	–
C[C@H]1C(=O)C[C@]2(C)CC3(C[C@]12C)OCC(C)(C)CO3	–	–	< 3.82	–	–
CC(C)=CC[C@@H]1C(=O)C[C@H]2C[C@@H](O[Si](c3ccccc3)(c3ccccc3)C(C)(C)C)[C@H](C)[C@H]21	–	–	5.25	4.66	–
Cc1ccc(S(=O)(=O)N/N=C2/C[C@@H]3CC4(C[C@@H]3C2)OCC(C)(C)CO4)cc1	> 40	> 40	–	–	–
C[C@@H]1[C@H](O[Si](c2ccccc2)(c2ccccc2)C(C)(C)C)C[C@]2(C)CC(=O)C[C@]12C	–	–	4.45	–	–
C=CCC[C@H]1CC(=O)[C@@H]2C=CC(=O)[C@H]12 (racemic)	–	–	4.70	4.79	–
O=C1C=C[C@H]2C(=O)C=C[C@@H]12	–	–	5.52	5.22	Activity [3]: Active; Activity [4]: Active; Activity [5]: inactive; pIC50 [6]: 5.52; Activity [7]: Active; inhibition [8]: Active; Activity [9]: Active; Activity [10]: Active
CC(C)(C)[Si](O[C@H]1C[C@H]2CC(=O)C[C@H]2C1)(c1ccccc1)c1ccccc1	> 40	> 40	–	–	–
CC1(C)COC2(C[C@@H]3CC=C[C@@H]3C2)OC1	> 40	> 40	–	–	–

SMILES	IC50 [1] [µg/mL]	IC50 [2] [µg/mL]	pIC50 [1]	pIC50 [2]	other results
CC(C)(C)[Si](OC1CCCCC1)(c1ccccc1)c1ccccc1	40	7.5	–	–	–
O=C1CC(CCCCO)[C@H]2CCC3(OCCO3)[C@@H]12 (stereo partly drawn)	> 40	> 40	–	–	–
Cc1cc(C)c(O[C@@H]2C[C@@H]3CC4(C[C@@H]3C2)OCC(C)(C)CO4)c(C)c1	> 40	> 40	–	–	–
CC1(C)COC2(CC[C@@H]3[C@@H](O)[C@H](O)C[C@@H]32)OC1	> 40	> 40	–	–	–
CC(C)[Si](OC1CCCC1)(C(C)C)C(C)C	–	–	3.95	3.91	–
O=C1CC[C@H]2[C@@H]1CCC21OCCO1	> 40	> 40	–	–	–
CC(C)(C)[Si](C)(C)OC1CCCC1	–	–	< 3.70	< 3.70	–
C[C@H]1[C@H](O[Si](c2ccccc2)(c2ccccc2)C(C)(C)C)C[C@]2(C)CC(=O)C[C@]12C	–	–	4.84	–	–
CC1(C)COC2(C[C@H]3C[C@H](O)C[C@H]3C2)OC1	> 40	> 40	–	–	–
C=CC[C@@H]1[C@@H]2[C@@H](CC(=O)[C@H]2CC=C)C[C@H]1O	> 40	> 40	–	–	–
CCCC(=O)OCN(C(=O)[C@@H](NC(=O)[C@H]1CCCCN1C)[C@@H](C)CC)[C@H](C[C@@H](OC(C)=O)c1nc(C(=O)N[C@@H](Cc2ccc(O)cc2)C[C@H](C)C(=O)O)cs1)C(C)C	–	–	–	–	Activity [11]: Active; Activity [12]: Active
CC(C)(C)[Si](O[C@@H]1[C@H]2CCC3(OCCO3)[C@H]2C[C@H]1O)(c1ccccc1)c1ccccc1	–	–	4.39	–	–
C=CC[C@@H]1[C@H]2C/C(=N\NS(=O)(=O)c3ccc(C)cc3)[C@H](C)[C@H]2C[C@H]1O[Si](c1ccccc1)(c1ccccc1)C(C)(C)C	–	–	4.70	4.88	–
BrC1C[C@H]2[C@H](CC(Br)C23OCCO3)C12CCCC2 (stereo partly drawn)	> 40	> 40	–	–	–
CC(C)(C)[Si](C)(C)OC1CCCC2C1C(=O)[C@H]1CC(Br)C3(OCCO3)[C@@H]21 (stereo partly drawn)	32	> 40	–	–	–
C[C@H]1[C@H](O[Si](c2ccccc2)(c2ccccc2)C(C)(C)C)C[C@]2(C)CC3(C[C@]12C)OCC(C)(C)CO3	–	–	4.80	–	–
C=CC[C@@H]1[C@H]2CC(=O)[C@H](C)[C@H]2C[C@H]1O[Si](c1ccccc1)(c1ccccc1)C(C)(C)C	–	–	4.49	4.80	–
C=CCC[C@H]1CC2(OCCO2)[C@@H]2C=CC(=O)[C@H]12 (racemic)	–	–	4.59	4.49	–
C=CC[C@@H]1[C@H]2CC(=O)[C@H](CC=C)[C@H]2C[C@H]1O	> 40	> 40	–	–	–

SMILES	IC50 [1] [µg/mL]	IC50 [2] [µg/mL]	pIC50 [1]	pIC50 [2]	other results
O=C1C[C@@H]2C[C@@H](O)C[C@@H]2C1	> 40	> 40	–	–	–
CCC(=O)O[C@@H]1C[C@@H]2CC3(C[C@@H]2C1)OCC(C)(C)CO3	–	–	< 3.85	< 3.85	–
CC(C)=CC[C@H]1C(=O)C[C@@H]2[C@@H](C)[C@H](O[Si](c3ccccc3)(c3ccccc3)C(C)(C)C)C[C@@H]21	–	–	4.62	4.55	–
C#CC(=O)O[C@H]1C[C@@H]2C[C@H](O[Si](c3ccccc3)(c3ccccc3)C(C)(C)C)C[C@@H]2C1	–	–	5.03	–	–
C=CC[C@@H]1[C@H]2C=C[C@H](C)[C@H]2C[C@H]1O[Si](c1ccccc1)(c1ccccc1)C(C)(C)C	–	–	4.69	< 4.02	–
O=C1C[C@@H]2C[C@H](O)C[C@@H]2C1	> 40	> 40	–	–	–
CC(C)(C)[Si](O[C@H]1[C@H]2CCC3(OCCO3)[C@H]2C[C@@H]1O)(c1ccccc1)c1ccccc1	–	–	4.41	–	–
CC1(C)COC2(C[C@@H]3CC4OC4[C@@H]3C2)OC1 (stereo partly drawn)	> 40	> 40	–	–	–
C[C@@H]1[C@H](O)C[C@]2(C)CC3(C[C@]12C)OCC(C)(C)CO3	–	–	< 3.82	–	–
CC(C)(C)[Si](C)(C)OC1CCCC2C1C(O)[C@H]1CC(Br)C3(OCCO3)[C@@H]21 (stereo partly drawn)	15	14	–	–	–
C[C@@H]1[C@H](O[Si](c2ccccc2)(c2ccccc2)C(C)(C)C)C[C@]2(C)CC3(C[C@]12C)OCC(C)(C)CO3	–	–	4.93	–	–
C=CC[C@@H]1C(=O)C[C@H]2C[C@@H](O[Si](c3ccccc3)(c3ccccc3)C(C)(C)C)[C@H](C)[C@H]21	–	–	5.29	4.79	–
CC1(C)COC2(C[C@H]3C[C@@H](CO)C[C@H]3C2)OC1	> 40	> 40	–	–	–
C=CC[C@H]1C(=O)C[C@@H]2[C@@H](C)[C@H](O[Si](c3ccccc3)(c3ccccc3)C(C)(C)C)C[C@@H]21	–	–	4.75	5.16	–
C=CC[C@@H]1[C@@H]2[C@@H](C/C(=N/NS(=O)(=O)c3ccc(C)cc3)[C@H]2C)C[C@H]1O[Si](c1ccccc1)(c1ccccc1)C(C)(C)C	–	–	< 4.17	4.90	–
O=C1C=C(CCCCOCc2ccccc2)[C@H]2CCC3(OCCO3)[C@@H]12	> 40	> 40	–	–	–
C[C@@H]1[C@H]2CC(=O)[C@H](C)[C@H]2C[C@H]1O[Si](c1ccccc1)(c1ccccc1)C(C)(C)C	–	–	5.13	4.82	–
O[C@@H]1[C@H]2CCC3(OCCO3)[C@H]2C[C@@H]1O	> 40	> 40	–	–	–
